Only some compounds are listed: those with a hit (about 2.4% of all), similar ones and a draw of the others.
STAT1 inh – reduces IFN-gamma driven STAT1 reporter signal | NIH 3T3 STAT1-luciferase reporter, luminescence | inhibition, % at 5.5 µM | 0.35% of 200,000 active;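 active means inhibition above a set limit, the mean inhibition across all tested compounds plus 3 SD, cut at about 34% in these data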;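 further: 0% = IFN-gamma with DMSO and 100% = IFN-gamma with 300 µM nifuroxazide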
STAT3 inh – inhibitors of IL-6 induced STAT3 signaling; inhibition, % at 5.5 µM; U3A cells, IL-6 STAT3-luciferase reporter, luminescence; host cell line lacks STAT1; 0.89% of 190,000 active;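 active means inhibition above the mean inhibition across all screened compounds plus 3 SD, cut at about 44% in these data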;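 further: 0% = DMSO only wells and 100% = 100 µM nifuroxazide control wells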
bCat nuc transl – beta-catenin nuclear translocation modulation. HeLa beta-catenin nuclear translocation, immunofluorescence imaging. nuclear translocation activity, % at 5 µM. AID 1665. 0.3% of 190,000 active;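 active means nuclear translocation activity above 50% at 5 µM, with a well cell count of 50 or more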;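 further: per-cell ratio of nuclear to cytoplasmic median beta-catenin stain intensity; plate controls were DMSO negative control for no effect and GSK-3 inhibitor IX positive control for full effect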
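test system = HeLa cells, endogenous beta-catenin | dosing = single 5 µM dose plus 0.02–20 µM confirmation series | times = compound treatment 24 h, 37°C, 5% CO2 | technique = beta-catenin immunofluorescence imaging with DAPI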
STAT3 activator – STAT3 signaling activation. U3A cells, IL-6 STAT3-luciferase reporter, luminescence; 100% = signal with IL-6 EC80 alone. activation (% of control), % at 5.6 µM. 0.91% of 190,000 active. AID 871;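 active means activation above the screen-wide mean of compound activation plus 3 SD, cut at about 130% in these data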;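 further: 0% = background luminescence of wells with medium and substrate only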
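Material: human U3A cells carrying STAT3-luciferase construct. Measured by: reporter luminescence signal. Timing: compound 1 h, then IL-6 6 h at 37 °C.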
MT stabilizer – microtubule stabilizers in HeLa cells; HeLa tubulin immunostaining HCS, 24 h; share of cells brighter than vehicle mean+2SD; % tubulin-high responders, % at 10 µM; 0.83% of 200,000 active;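 active means plate Z-score above 3 for both tubulin-high and condensed-nucleus cell shares, with cell loss under 80%, at 10 µM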;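 further: anti alpha tubulin signal scored within the nucleus-defined area of each cell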
Active calls of the source: *; nt = not tested or not shown.

SMILES	STAT1 inh	STAT3 inh	bCat nuc transl	STAT3 activator	MT stabilizer
CCOC(=O)c1ccc(Oc2cc(C)nc(SC)n2)cc1	-3	10	0	93	44*
Cc1cc(/C=N/NC(=O)c2ccccc2F)c(C)n1-c1ccccc1	-34	31	1	77	4
CCc1n[n+](CC(=O)c2ccccc2)c(N)s1	59*	65*	3	51	6
COc1cccc(N2CCN(C(=O)c3[nH]c(C)c(C(C)=O)c3C)CC2)c1	1	10	60*	96	29
CCOc1ccccc1NC(=O)CN(c1ccc(OC)cc1)S(=O)(=O)c1c(C)noc1C	-8	-2	2	108	17*
Cc1onc(-c2ccccc2)c1C(=O)NC(=S)NNC(=O)c1cc(-c2ccc(F)cc2)n[nH]1	nt	nt	0	nt	nt
O=C1C=C(Nc2ccc(Cl)cc2)CC(c2ccccc2)C1 (stereo unspecified)	3	-1	126*	99	14*
CCOc1ccc(NC(=O)c2ccccc2O)cc1	-3	24	-2	83	3
CC(C)n1cc(NC(=O)c2cc(-c3ccccc3)on2)cn1	-34	6	nt	98	28*
O=C(COC(=O)CNC(=O)c1ccccc1)Nc1nc(-c2ccccc2)cs1	-17	-3	0	105	3
CCN(CC(=O)Nc1ccccc1OC)CC(=O)Nc1ccccc1-c1ccccc1	5	6	-2	100	20*
O=C(CSc1nc(-c2ccco2)cc(C(F)(F)F)n1)Nc1ccc2c(c1)CCC2	-10	7	3	97	47*
COc1ccc2cc(CN(C(=O)Nc3ccccc3OC)C3CCCC3)c(=O)[nH]c2c1	3	-8	0	110	4
Cc1c(N=C2N=C(NC(=O)Nc3ccc(Cl)cc3)c3ccccc32)c(=O)n(-c2ccccc2)n1C	3	29	0	79	5
O=C(CSc1nnc(Nc2ccccc2F)s1)Nc1cccc(S(=O)(=O)N2CCCCC2)c1	-13	-6	1	103	5
Brc1ccc(-c2csc(-c3c[nH]c4ccccc34)n2)cc1	-26	1	1	108	3
Cc1ccc(N/C=C/C(=O)c2sc(-c3ccccc3)nc2C)cc1	-10	16	1	92	51*
c1ccc(-c2noc(-c3cccnc3)n2)nc1	-30	20	nt	85	3
C=CCOc1c(Cl)cc(CNc2ccc(C)c(Cl)c2)cc1OC	-3	-2	146*	105	18*
NC(=O)c1ccccc1NC(=S)NC(=O)CCc1ccccc1	-6	-2	nt	102	23*
Cc1c(C(=O)Nc2ccccc2[N+](=O)[O-])csc1-c1ccccc1	-73	-12	1	105	4
Cc1ccc(NC(=O)COC(=O)Cc2ccsc2)cc1S(=O)(=O)N1CCOCC1	5	-4	-3	102	4
O=c1oc2ccccc2cc1-c1nnc(NCc2ccco2)s1	-66	12	nt	91	20*
Cc1ccccc1C1CC(=O)NC2=C1C(=O)CCC2 (stereo unspecified)	6	15	nt	95	2
COCC(C)NC(=O)Cc1ccc(Cl)cc1 (stereo unspecified)	-3	-4	0	109	4
SMILES	STAT1 inh	STAT3 inh	bCat nuc transl	STAT3 activator	MT stabilizer
Cc1nc2ccccc2c(=O)n1NC(=O)c1cc(Br)ccc1Cl	nt	nt	1	nt	nt
Cc1ccc(Nc2cc(C)nc(N3CCOCC3)n2)cc1	-17	-34	-3	134*	2
Cc1nn(-c2ccccc2)c(C)c1-c1cc(C(=O)N/N=C/c2ccc(O)cc2)[nH]n1	nt	nt	3	nt	nt
Cn1c(COc2ccc(Br)cc2)nnc1SC1CCc2ccccc2C1=O (stereo unspecified)	3	-42	2	133*	5
Clc1ccc(CSc2nnc(-c3ccc4c(c3)OCO4)o2)cc1	-8	-1	6	101	1
O=C(CSc1nnc(-c2ccccc2)c(-c2ccccc2)n1)NCc1ccco1	4	9	-2	94	43*
CCn1cc(CN2CCc3c([nH]c4ccccc34)C2c2cccc(OC)c2)c(C)n1 (stereo unspecified)	-5	-30	1	133*	4
COc1ccc(-n2c(C)cc(C(=O)CN3C(=O)C(=O)N(Cc4ccccc4)C3=O)c2C)cc1	10	2	6	103	13*
COCCNC(=O)/C(C#N)=C1\N=C(N)c2ccccc21	17	21	-1	82	1
CCOCc1[nH]c(=S)[nH]c(=O)c1Cc1ccc(OCC(C)C)cc1	6	7	1	101	1
CCOC(=O)C1CCN(C(=O)c2sccc2Cl)CC1	nt	nt	-1	nt	nt
CCCCOc1ccc2c(c1)/C(=C(\C(Cl)=C(Cl)Cl)[N+](=O)[O-])N2	9	1	0	101	9.9*
Cc1cc(NC(=O)CSc2nncn2-c2ccccc2)no1	-7	4	1	105	3
CC(=O)c1c(C)[nH]c(C(=O)N2CCN(c3cc(Cl)ccc3C)CC2)c1C	-1	10	nt	98	53*
COc1ccc(C(C[N+](=O)[O-])c2c(-c3ccccc3)cc3ccccn23)cc1 (stereo unspecified)	-13	8	-2	94	29*
c1ccc2c(-c3csc(-c4ccncc4)n3)c[nH]c2c1	-54	-49	1	144*	4
CCc1ccc(NC(=O)c2onc(C)c2Cl)cc1	-47	-46	nt	141*	3
COc1cc(/C=N/Nc2nc(C)nc3c2cnn3-c2ccccc2)ccc1O	-11	30	63*	79	16*
COc1ccc(S(=O)(=O)N2CCN(Cc3c[nH]c4ccccc34)CC2)cc1	-3	-15	nt	121	2
N#Cc1ccccc1NC(=O)C1SC(=Nc2ccccc2)C(C(=O)Nc2ccc(Cl)cc2)=C1N (stereo unspecified)	55*	54*	-2	58	4
CCOC(=O)C1CCN(CC(=O)Nc2c(C(=O)OC)[nH]c3ccccc23)CC1	10	20	-1	90	2
Cc1ccc2nc(NC(=O)c3ccco3)sc2c1	59*	94*	nt	22	2
Cc1nnc(NC(=O)c2cccc(S(=O)(=O)N3CCc4ccccc43)c2)s1	8	12	-2	89	3
COc1ccc(CC(=O)OCC(=O)Nc2ccc(N3CCOCC3)cc2)cc1	nt	nt	2	nt	nt
Cc1nc(-c2ccc(NC(=O)CC(C)C)cc2)cs1	-32	27	nt	79	6
O=C(NCc1cccnc1)/C(=C/c1ccc(-c2cccc(Cl)c2)o1)S(=O)(=O)c1ccccc1	28	16	55*	92	26*
Cc1cccc(N=N/C(=C\O)C(=O)c2cccs2)c1	-4	8	2	95	2
COC(=O)c1ccccc1NC(=O)CSc1nc(-c2ccco2)cc(C(F)(F)F)n1	-5	2	-2	104	14*

Bioassay records: PubChem BioAssay, several laboratories
